This passage reports inhibition and IC50 results from ChEMBL document CHEMBL3108713, “Identification of ML251, a Potent Inhibitor of T. brucei and T. cruzi Phosphofructokinase” (ACS Med Chem Lett, 2014).

A word on the inhibition: it is the share of the control response that was lost under treatment. The low end stands for a weak effect, the high end for a strong effect. For orientation: IC50 means the midpoint of a concentration-inhibition curve.

Experiment [1] has as its target T1, ATP-dependent 6-phosphofructokinase (Trypanosoma brucei) (UniProt O15648).
T1 sequence (whole entry): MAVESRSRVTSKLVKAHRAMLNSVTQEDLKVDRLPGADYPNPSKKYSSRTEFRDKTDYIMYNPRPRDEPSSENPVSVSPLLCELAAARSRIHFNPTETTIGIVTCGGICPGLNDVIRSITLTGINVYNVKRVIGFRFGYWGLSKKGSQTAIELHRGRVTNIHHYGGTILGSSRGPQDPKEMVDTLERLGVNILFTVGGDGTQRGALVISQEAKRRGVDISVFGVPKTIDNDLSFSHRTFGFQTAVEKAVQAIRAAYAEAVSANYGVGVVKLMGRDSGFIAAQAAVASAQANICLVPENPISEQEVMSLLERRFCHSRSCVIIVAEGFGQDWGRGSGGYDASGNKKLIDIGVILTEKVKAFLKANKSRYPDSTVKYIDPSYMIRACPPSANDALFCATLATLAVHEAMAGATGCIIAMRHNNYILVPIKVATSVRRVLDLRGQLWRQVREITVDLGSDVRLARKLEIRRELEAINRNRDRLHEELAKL
As to the kind of experiment: Inhibition of Trypanosoma brucei PFK-mediated ADP production using ATP/fructose-6-phosphate as substrate at 57 uM by luciferase based luminescence assay. The procedure, abridged:
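Recombinant T. brucei PFK; ADP formed by the enzyme is converted to a luminescent signal by a modified luciferase ADP-Glo detection, read at end point.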

For experiment [2], the target named is T2, ATP-dependent 6-phosphofructokinase (Trypanosoma cruzi, UniProt Q4E657).
T2 sequence (Q4E657 whole entry): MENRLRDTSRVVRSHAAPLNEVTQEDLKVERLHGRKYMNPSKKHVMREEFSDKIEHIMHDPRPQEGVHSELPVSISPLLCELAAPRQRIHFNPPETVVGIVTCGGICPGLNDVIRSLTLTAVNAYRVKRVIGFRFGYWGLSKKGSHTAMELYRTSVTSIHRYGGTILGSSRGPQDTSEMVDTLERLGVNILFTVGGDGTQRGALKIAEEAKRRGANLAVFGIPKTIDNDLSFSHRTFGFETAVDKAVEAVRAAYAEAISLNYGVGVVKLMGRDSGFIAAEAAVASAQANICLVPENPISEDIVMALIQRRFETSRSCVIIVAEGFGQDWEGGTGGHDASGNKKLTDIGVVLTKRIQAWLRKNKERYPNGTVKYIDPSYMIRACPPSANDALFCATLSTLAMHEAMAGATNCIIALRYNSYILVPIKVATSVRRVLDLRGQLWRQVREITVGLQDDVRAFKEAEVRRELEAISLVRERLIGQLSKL
The experiment in a line: Inhibition of Trypanosoma cruzi PFK.

The target of experiment [3] is T3, ATP-dependent 6-phosphofructokinase (Trypanosoma brucei, UniProt O15648).
T3 sequence (O15648 whole entry): T1 sequence (whole entry)
As to the kind of experiment: Inhibition of Trypanosoma brucei PFK-mediated ADP production using ATP/fructose-6-phosphate as substrate by luciferase based luminescence assay. The gist of the method:
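Recombinant enzyme; ADP formed by PFK detected with modified luciferase (ADP-Glo) luminescent end-point in 1536-well format.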

Experiment [4] deals with T4, ATP-dependent 6-phosphofructokinase (Trypanosoma cruzi) (UniProt Q4E657).
T4 sequence (whole entry): T2 sequence (Q4E657 whole entry)
As to the kind of experiment: Inhibition of Trypanosoma cruzi PFK at 57 uM. The gist of the method: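 PFK activity is measured by coupling ADP production to ADP-Glo luciferase luminescence at end point. Percent inhibition is recorded at 57 μM, the highest concentration of the dose series, with at least 3 separate experiments averaged.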

Turning to `Cc1cc(NS(=O)(=O)c2ccc(NC(=O)CCc3ccc(Cl)c(Cl)c3)cc2)no1`, the inhibition in experiment [1] and in experiment [4] was above 80% each time. Further, the IC50 worked out at 6.51 µM in experiment [2] and 5.17 µM in experiment [3].
For `Cc1cc(NS(=O)(=O)c2ccc(C(=O)NCc3ccc(Cl)c(Cl)c3)cc2)no1`, the inhibition in experiment [1] and in experiment [4] was above 80% in each case. In addition, the 50% inhibitory concentration (IC50) was 2.91 µM in experiment [2] and 5.16 µM in experiment [3].
In the case of `COc1ccc(CC(=O)Nc2ccc(S(=O)(=O)Nc3cc(C)on3)cc2)cc1C`, the concentration for half-maximal inhibition (IC50) was 20.6 µM in experiment [2] and above 57 µM in experiment [3]. The same compound came in with an inhibition in experiment [4] above 80%.
`Cc1cc(NS(=O)(=O)Cc2ccc(NC(=O)Cc3ccc(Cl)c(Cl)c3)cc2)no1`: the inhibition in experiment [1] and in experiment [4] was above 80% in each case. In addition, the figures for the IC50 in experiment [2] and in experiment [3] were 3.26 µM and 2.59 µM, respectively.
In the case of `Cc1cc(NS(=O)(=O)c2ccc(NS(=O)(=O)Cc3ccc(Cl)c(Cl)c3)cc2)no1`, the inhibition in experiment [1] was above 80%. In addition, the figures for the IC50 in experiment [2] and in experiment [3] were above 57 µM and 37 µM, respectively.
With `Cc1cc(NC(=O)c2csc(NC(=O)Cc3ccc(Cl)c(Cl)c3)n2)no1`, the 50% inhibitory concentration (IC50) in experiment [2] and in experiment [3] was above 57 µM in each case.
In the case of `Cc1cc(NS(=O)(=O)CCNC(=O)Cc2ccc(Cl)c(Cl)c2)no1`, the inhibition in experiment [1] and in experiment [4] was above 80% in each case. Moreover, the results for the IC50 in experiment [2] and in experiment [3] were 16.3 µM and 32.6 µM, respectively.
`COc1ccc(CC(=O)Nc2ccc(S(=O)(=O)Nc3cc(C)on3)cc2)cc1OC`: the IC50 in experiment [2] and in experiment [3] was above 57 µM in each case.
Take `O=C(Cc1ccc(Cl)c(Cl)c1)Nc1ccc(S(=O)(=O)Nc2nccs2)cc1`: the inhibition in experiment [1] and in experiment [4] was above 80% in each case. Also, the IC50 in experiment [2] came to 0.041 µM; in experiment [3] it was 0.079 µM.
Take `Cc1cc(NS(=O)(=O)c2ccc(NC(=O)Cc3cccc(Cl)c3)cc2)no1`: the inhibition in experiment [1] and in experiment [4] was above 80% throughout. For the same compound, the IC50 in experiment [2] worked out at 2.59 µM; in experiment [3] it was 7.3 µM.
Turning to `O=C(Cc1ccc(Cl)c(Cl)c1)Nc1ccc(S(=O)(=O)Nc2cccc(C(=O)O)c2)cc1`, the inhibition in experiment [1] and in experiment [4] was above 80% throughout. Moreover, the half-maximal inhibitory concentration (IC50) in experiment [2] was 0.58 µM; in experiment [3], 0.26 µM.
With `Cc1cc(NS(=O)(=O)c2ccc(NC(=O)Cc3ccccc3)cc2)no1`, the inhibition in experiment [1] and in experiment [4] was above 80% in each case. Further, the 50% inhibitory concentration (IC50) in experiment [2] was 20.6 µM; in experiment [3], 36.6 µM.
On to `O=C(Cc1ccc(Cl)c(Cl)c1)Nc1ccc(S(=O)(=O)Nc2cncnc2)cc1`, for which the inhibition in experiment [1] and in experiment [4] was above 80% in each case. Further, the IC50 in experiment [2] turned out to be 0.73 µM; in experiment [3] it was 0.82 µM.
For `Cc1cc(NS(=O)(=O)c2ccc(NC(=O)c3ccc(Cl)c(Cl)c3)cc2)no1`, the inhibition in experiment [1] and in experiment [4] was above 80% each time. For the same compound, the concentration for half-maximal inhibition (IC50) in experiment [2] worked out at 20.6 µM; in experiment [3], 14.6 µM.
Turning to `O=C(Cc1ccc(Cl)c(Cl)c1)Nc1ccc(S(=O)(=O)Nc2cccc(O)c2)cc1`, the inhibition in experiment [1] and in experiment [4] was above 80% each time. Also, the IC50 in experiment [2] turned out to be 1.63 µM; in experiment [3] it was 1.46 µM.
Consider `CCOC(=O)c1cccc(NS(=O)(=O)c2ccc(NC(=O)Cc3ccc(Cl)c(Cl)c3)cc2)c1`, for which the concentration for half-maximal inhibition (IC50) in experiment [2] and in experiment [3] was above 57 µM in each case.
With `CN(C)c1cccc(NS(=O)(=O)c2ccc(NC(=O)Cc3ccc(Cl)c(Cl)c3)cc2)c1`, the inhibition in experiment [1] and in experiment [4] was above 80% in each case. Further, the IC50 in experiment [2] came out at 11.6 µM; in experiment [3], 5.8 µM.
In the case of `Cc1cc(N(C)S(=O)(=O)c2ccc(NC(=O)Cc3ccc(Cl)c(Cl)c3)cc2)no1`, the inhibition in experiment [1] and in experiment [4] was above 80% in each case. For the same compound, the values for the half-maximal inhibitory concentration (IC50) in experiment [2] and in experiment [3] were 2.06 µM and 2.91 µM, respectively.
Take `O=C(Cc1ccc(Cl)c(Cl)c1)Nc1ccc(S(=O)(=O)Nc2ccc(C(=O)O)cc2)cc1`: the inhibition in experiment [1] and in experiment [4] was above 80% throughout. In addition, the half-maximal inhibitory concentration (IC50) in experiment [2] was 0.29 µM; in experiment [3], 0.16 µM.
Consider `Cc1cc(NS(=O)(=O)c2ccc(NC(=O)Cc3ccc(Cl)c(C(F)(F)F)c3)cc2)no1`, for which the inhibition in experiment [1] and in experiment [4] was above 80% throughout. In addition, the concentration for half-maximal inhibition (IC50) is 0.92 µM in experiment [2] and 0.68 µM in experiment [3].
For the compound `Cc1cc(NC(=O)c2ccc(NC(=O)Cc3ccc(Cl)c(Cl)c3)cc2)no1`, the IC50 in experiment [2] and in experiment [3] was above 57 µM throughout.
As for `Cc1cc(NS(=O)(=O)c2ccc(NCCc3ccc(Cl)c(Cl)c3)cc2)no1`, the inhibition in experiment [1] and in experiment [4] was above 80% each time. Further, the half-maximal inhibitory concentration (IC50) in experiment [2] stood at 16.3 µM; in experiment [3], 6 µM.
Turning to `Cc1cc(NS(=O)(=O)c2ccc(NC(=O)Cc3ccc(F)c(Cl)c3)cc2)no1`, the inhibition in experiment [1] and in experiment [4] was above 80% each time. Besides, the IC50 in experiment [2] was determined as 0.46 µM; in experiment [3] it was 0.73 µM.
On to `Cc1cc(NS(=O)(=O)c2ccc(NC(=O)Cc3ccc(Cl)cc3)cc2)no1`, for which the inhibition in experiment [1] and in experiment [4] was above 80% throughout. The half-maximal inhibitory concentration (IC50) in experiment [2] was 1.46 µM; in experiment [3], 1.83 µM.
Take `Cc1cc(NS(=O)(=O)c2cccc(NC(=O)Cc3ccc(Cl)c(Cl)c3)c2)no1`: the inhibition in experiment [1] and in experiment [4] was above 80% each time. Moreover, the IC50 in experiment [2] and in experiment [3] was 16.3 µM in each case.
As for `O=C(Cc1ccc(Cl)c(Cl)c1)Nc1ccc(S(=O)(=O)Nc2ccccc2)cc1`, the inhibition in experiment [1] and in experiment [4] was above 80% in each case. Moreover, the half-inhibitory concentration (IC50) in experiment [2] and in experiment [3] was 16.3 µM in each case.
In the case of `Cc1cc(NS(=O)(=O)c2ccc(NC(=O)Cc3ccc(C)c(C)c3)cc2)no1`, the inhibition in experiment [1] and in experiment [4] was above 80% in each case. In addition, the 50% inhibitory concentration (IC50) in experiment [2] turned out to be 6.5 µM; in experiment [3], 18.3 µM.
Turning to `Cc1cc(NS(=O)(=O)c2ccc(NC(=O)C(C)(C)c3ccc(Cl)c(Cl)c3)cc2)no1`, the inhibition in experiment [1] and in experiment [4] was above 80% in each case. Besides, the 50% inhibitory concentration (IC50) amounted to 36.5 µM in experiment [2] and 36.6 µM in experiment [3].
As to `O=C(Cc1ccc(Cl)c(Cl)c1)Nc1ccc(S(=O)(=O)Nc2nncs2)cc1`, the inhibition in experiment [1] and in experiment [4] was above 80% throughout. For the same compound, the 50% inhibitory concentration (IC50) turned out to be 0.052 µM in experiment [2] and 0.112 µM in experiment [3].
For `O=C(Cc1ccc(Cl)c(Cl)c1)Nc1ccc(S(=O)(=O)Nc2cc[nH]n2)cc1`, the inhibition in experiment [1] and in experiment [4] was above 80% each time. Besides, the results for the IC50 in experiment [2] and in experiment [3] were 0.73 µM and 0.52 µM, respectively.
As for `Cc1cc(NS(=O)(=O)C2CCN(C(=O)Cc3ccc(Cl)c(Cl)c3)CC2)no1`, the inhibition in experiment [1] and in experiment [4] was above 80% throughout. The IC50 in experiment [2] is 13 µM; in experiment [3], 33 µM.
In the case of `Cc1cc(NS(=O)(=O)c2ccc(NC(=O)Cc3ccc(Cl)c(Cl)c3)cc2)n(C)n1`, the inhibition in experiment [1] and in experiment [4] was above 80% each time. In addition, the IC50 was 1.16 µM in experiment [2] and 2.31 µM in experiment [3].
For `O=C(Cc1ccc(F)c(Cl)c1)Nc1ccc(S(=O)(=O)Nc2nccs2)cc1`, the inhibition in experiment [1] and in experiment [4] was above 80% each time. Besides, the IC50 in experiment [2] was determined as 0.12 µM; in experiment [3] it was 0.024 µM.
As for `Cc1cc(NS(=O)(=O)c2ccc(NC(=O)Cc3ccc4ccccc4c3)cc2)no1`, the inhibition in experiment [1] and in experiment [4] was above 80% throughout. The concentration for half-maximal inhibition (IC50) in experiment [2] turned out to be 1.83 µM; in experiment [3], 6.51 µM.
As for `O=C(Cc1ccc(Cl)c(Cl)c1)Nc1ccc(S(=O)(=O)O)cc1`, the inhibition in experiment [1] and in experiment [4] was above 80% each time. For the same compound, the IC50 in experiment [2] amounted to 0.46 µM; in experiment [3] it was 0.65 µM.
The compound `Cc1ccc(C(=O)Nc2ccc(S(=O)(=O)O)c3cc(S(=O)(=O)O)cc(S(=O)(=O)O)c23)cc1NC(=O)c1cccc(NC(=O)Nc2cccc(C(=O)Nc3cc(C(=O)Nc4ccc(S(=O)(=O)O)c5cc(S(=O)(=O)O)cc(S(=O)(=O)O)c45)ccc3C)c2)c1` [SURAMIN] had an IC50 in experiment [3] of 3 µM.
